Data set [1] can be described thus: Selectivity index, ratio of CC50 for human MT4 cells to EC50 for reverse transcriptase Y188L mutant in human MT4 cells infected HIV1 3B.
A short description of data set [2]: Selectivity index, ratio of CC50 for human MT4 cells to EC50 for reverse transcriptase Y181C mutant in human MT4 cells infected HIV1 3B.
The nature of data set [3]: Selectivity index, ratio of CC50 for human MT4 cells to EC50 for HIV1 RES056 reverse transcriptase K103N/Y181C double mutant infected in human MT4 cells.
Data set [4] in a line: Selectivity index, ratio of CC50 for human MT4 cells to EC50 for reverse transcriptase E138K mutant in human MT4 cells infected HIV1 3B.
Data set [5] can be described thus: Selectivity index, ratio of CC50 for human MT4 cells to EC50 for reverse transcriptase K103N mutant in human MT4 cells infected HIV1 3B.
Data set [6] in a line: Selectivity index, ratio of CC50 for human MT4 cells to EC50 for wild type HIV1 3B harboring reverse transcriptase infected in human MT4 cells.
A short description of data set [7]: Cytotoxicity against human MT4 cells assessed as cell viability after 5 days by MTT assay. It counts as cell-based.
The nature of data set [8]: Selectivity index, ratio of CC50 for human MT4 cells to EC50 for reverse transcriptase F227L/V106A double mutant in human MT4 cells infected HIV1 3B.
In data set [9] the test system is Human immunodeficiency virus 2. Kind of data set: Antiviral activity against HIV2 ROD harboring reverse transcriptase infected in human MT4 cells assessed as protection against virus induced cytotoxicity after 5 days by MTT assay. The conditions noted are these: Human immunodeficiency virus 2, ISOLATE ROD, MT4, 120 h. The class given is functional, cell-based.
The subject of data set [10] is Human immunodeficiency virus 1. Kind of data set: Antiviral activity against wild type HIV1 3B harboring reverse transcriptase infected in human MT4 cells assessed as protection against virus induced cytotoxicity after 5 days by MTT assay. It counts as functional, cell-based. The conditions noted are these: Human immunodeficiency virus 1, 3B, MT4, 120 h.
Data set [11] is described as follows: Selectivity index, ratio of CC50 for human MT4 cells to EC50 for reverse transcriptase L100I mutant in human MT4 cells infected HIV1 3B.
The nature of data set [12]: Fold resistance, ratio of EC50 for reverse transcriptase E138K mutant in human MT4 cells infected HIV1 3B to EC50 for wild type HIV1 3B harboring reverse transcriptase infected in human MT4 cells. The class given is functional. Summed up:
(§1)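 MT-4 cells at 6 × 10^5 cells/mL were infected with WT HIV-1 IIIB or RT-mutant strains at 100−300 CCID50, with 5-fold serial compound dilutions in triplicate wells. After 5 days, viability was read by MTT reduction at 540 and 690 nm, using the median OD of three wells. […] Fold resistance is mutant EC50 divided by WT EC50.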

The nature of data set [13]: Inhibition of recombinant wild type HIV1 3B reverse transcriptase infected in human MT4 cells assessed as decrease in biotin-dUTP incorporation after 1 hr. It counts as cell-based. The conditions noted are these: Human immunodeficiency virus 1, 3B, MT4, 1 h. In short, it runs like this: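 Recombinant HIV-1 RT assayed with a kit ELISA. Enzyme, reconstituted template and nucleotides (DIG-dUTP, biotin-dUTP, dTTP) were incubated in incubation buffer with or without inhibitor for 1 h at 37 °C. Product was captured on streptavidin plates for 1 h at 37 °C, then anti-DIG-POD was added for 1 h at 37 °C, followed by ABTS. Read at OD405.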

Data set [14] is described as follows: Fold resistance, ratio of EC50 for reverse transcriptase Y181C mutant in human MT4 cells infected HIV1 3B to EC50 for wild type HIV1 3B harboring reverse transcriptase infected in human MT4 cells. The class given is functional. Summed up: as §1
Data set [15] can be described thus: Fold resistance, ratio of EC50 for reverse transcriptase K103N mutant in human MT4 cells infected HIV1 3B to EC50 for wild type HIV1 3B harboring reverse transcriptase infected in human MT4 cells. The class given is functional. In short, it runs like this: as §1
Data set [16] in a line: Fold resistance, ratio of EC50 for reverse transcriptase K103N/Y181C double mutant in human MT4 cells infected HIV1 RES056 to EC50 for wild type HIV1 3B harboring reverse transcriptase infected in human MT4 cells. It counts as functional. In short, it runs like this:
as §1

Data set [17] in a line: Fold resistance, ratio of EC50 for reverse transcriptase L100I mutant in human MT4 cells infected HIV1 3B to EC50 for wild type HIV1 3B harboring reverse transcriptase infected in human MT4 cells. It counts as functional. In short, it runs like this: as §1
The nature of data set [18]: Fold resistance, ratio of EC50 for reverse transcriptase F227L/V106A double mutant in human MT4 cells infected HIV1 3B to EC50 for wild type HIV1 3B harboring reverse transcriptase infected in human MT4 cells. It counts as functional. In short, it runs like this: as §1
A short description of data set [19]: Fold resistance, ratio of EC50 for reverse transcriptase Y188L mutant in human MT4 cells infected HIV1 3B to EC50 for wild type HIV1 3B harboring reverse transcriptase infected in human MT4 cells. It counts as functional. In short, it runs like this:
as §1

Data set [20] deals with Human immunodeficiency virus type 1 reverse transcriptase (Human immunodeficiency virus 1), Q72547 [K103N]. Kind of data set: Potency index, ratio of EC50 for EFV to EC50 for test compound for reverse transcriptase K103N mutant in human MT4 cells infected HIV1 3B. The class given is cell-based.
The test system is the same in data set [21]. Kind of data set: Potency index, ratio of EC50 for NVP to EC50 for test compound for reverse transcriptase K103N mutant in human MT4 cells infected HIV1 3B. The class given is cell-based.

Where only a bound is given, the exact number is not on record here.

Take `Cc1cc(C#N)cc(C)c1Oc1nc(NC2CCC(NCc3ccc([N+](=O)[O-])cc3)CC2)nc2ccsc12` (stereo unspecified): the selectivity ratio in data set [1] (MT4 cells) was 5; in data set [2] (MT4 cells), at most 2; in data set [3] (MT4 cells), below 1; in data set [4] (MT4 cells), 344; in [5] (MT4 cells) it was 79; in data set [6] (MT4 cells), 544. For the same compound, the selectivity ratio in [8] (MT4 cells) amounted to 84; in data set [11] (MT4 cells) it was 35. Moreover, the CC50 at 120 h in data set [7] was determined as 54.4 µM. The EC50 is above 54.4 µM in data set [9] and 0.1 µM in data set [10]. Also, in data set [12], the “Ratio EC50” value worked out at 1.6.
Regarding `Cc1cc(C#N)cc(C)c1Oc1nc(Nc2ccc(C#N)cc2)nc(N)c1Br` [ETRAVIRINE], the IC50 in data set [13] turned out to be 1 µM. Moreover, the selectivity ratio in data set [1] was above 224; in data set [2] it was above 291; in data set [3], above 270; in data set [4], above 318; in [5], above 1950; in [6] it was above 1130. Moreover, the selectivity ratio in data set [8] is 156; in data set [11], above 853. In addition, the “Ratio EC50” value is given as 0.6 - 7.2 in data set [14]; 0.6 - 7.2 in data set [15]; 4.2 in data set [16]; 1.3 in [17]; 0.6 - 7.2 in data set [12]; 0.6 - 7.2 in data set [18]. Besides, the “Ratio EC50” value in [19] is reported as 0.6 - 7.2. For the same compound, the CC50 at 120 h in data set [7] was above 4.59 µM. Also, the EC50 in [10] came to 0.00407 µM.
For `Cc1cc(C#N)cc(C)c1Oc1nc(NC2CCC(NCc3ccc(S(C)(=O)=O)cc3)CC2)nc2ccsc12` (stereo unspecified), the selectivity ratio in data set [1] (MT4 cells) was at most 1; in data set [2] (MT4 cells), below 1; in data set [3] (MT4 cells), below 1; in [4] (MT4 cells), 556; in [5] (MT4 cells) it was 212; in data set [6] (MT4 cells), 1320. Moreover, the values for the selectivity ratio in data set [8] (MT4 cells) and in [11] (MT4 cells) were below 1 and at most 1, respectively. Further, in data set [7], the CC50 at 120 h was 75.2 µM. Further, the EC50 is above 75.2 µM in data set [9] and 0.0573 µM in [10]. The “Ratio EC50” value in data set [12] stood at 2.4.
As for `Cc1cc(/C=C/C#N)cc(C)c1Oc1nc(NC2CCN(Cc3cccnc3)CC2)nc2ccsc12`, the selectivity ratio in [1] (MT4 cells) is 358; in [2] (MT4 cells), 637; in data set [3] (MT4 cells) it was 308; in [4] (MT4 cells), 587; in data set [5] (MT4 cells), 872; in [6] (MT4 cells) it was 1200. Moreover, the selectivity ratio worked out at 664 in [8] (MT4 cells) and 866 in data set [11] (MT4 cells). In addition, the CC50 at 120 h in data set [7] stood at 3.86 µM. Moreover, in [16], the “Ratio EC50” value is 3.4 - 6. In addition, the values for the 50% effective concentration (EC50) in [9] and in data set [10] were above 3.86 µM and 0.00322 µM, respectively.
Turning to `Cc1cc(C#N)cc(C)c1Oc1nc(NC2CCN(Cc3ccc(S(N)(=O)=O)cc3)CC2)nc2sccc12`, the 50% inhibitory concentration (IC50) in [13] was determined as 0.42 µM. In addition, the selectivity ratio in data set [1] (MT4 cells) amounted to 3170; in [2] (MT4 cells) it was 3160; in data set [3] (MT4 cells), 625; in [4] (MT4 cells), 3180; in [5] (MT4 cells), 7370; in [6] (MT4 cells) it was 12300. The figures for the selectivity ratio in [8] (MT4 cells) and in [11] (MT4 cells) were 2730 and 5440, respectively. Besides, in data set [7], the CC50 at 120 h came out at 24.1 µM. The 50% effective concentration (EC50) was above 24.1 µM in [9] and 0.00197 µM in data set [10].
As to `Cc1cc(C#N)cc(C)c1Oc1nc(NC2CCN(Cc3ccc(S(N)(=O)=O)cc3)CC2F)nc2ccsc12` (stereo unspecified), the selectivity ratio in data set [1] (MT4 cells) came out at 370; in data set [2] (MT4 cells), 171; in [3] (MT4 cells) it was 138; in data set [4] (MT4 cells) it was 296; in data set [5] (MT4 cells), 653; in data set [6] (MT4 cells), 906. The selectivity ratio was determined as 590 in [8] (MT4 cells) and 576 in [11] (MT4 cells). The “Ratio EC50” value in data set [14], in [15], in data set [16], in [17], in data set [12] and in data set [18] was 1.4 - 6.5 throughout. Also, the “Ratio EC50” value in [19] was 1.4 - 6.5. Further, in data set [7], the CC50 at 120 h amounted to 5.15 µM. Also, the EC50 in [9] is above 5.15 µM; in data set [10] it was 0.00569 µM.
As for `Cc1cc(C#N)cc(C)c1Oc1nc(NC2CCN(Cc3ccc(S(C)(=O)=O)cc3)CC2)nc2sccc12`, the selectivity ratio in data set [1] (MT4 cells) turned out to be 124; in data set [2] (MT4 cells), 200; in data set [3] (MT4 cells) it was 28; in data set [4] (MT4 cells), 164; in [5] (MT4 cells), 725; in data set [6] (MT4 cells), 335. Besides, the selectivity ratio in data set [8] (MT4 cells) is 137; in data set [11] (MT4 cells), 152. Further, the figures for the Ratio EC50 in data set [20] and in data set [21] were 50 and 3370, respectively. Also, the CC50 at 120 h in [7] was 1.19 µM. Moreover, the results for the EC50 in data set [9] and in data set [10] were above 1.19 µM and 0.00356 µM, respectively.
In the case of `Cc1cc(C#N)cc(C)c1Oc1nc(NC2CCN(Cc3ccc(S(N)(=O)=O)cc3)CC2)nc2ccsc12`, the selectivity ratio in data set [1] (MT4 cells) is above 75800; in data set [2] (MT4 cells) it was above 70000; in data set [3] (MT4 cells), above 7350; in data set [4] (MT4 cells), above 78100; in data set [5] (MT4 cells) it was above 78100; in [8] (MT4 cells), above 53500. Also, the selectivity ratio in data set [11] (MT4 cells) was above 67400. The “Ratio EC50” value in data set [16] was 21; in [17] it was 2.4.

The values above are taken from ChEMBL document CHEMBL4049458, “Structure-Based Optimization of Thiophene[3,2-d]pyrimidine Derivatives as Potent HIV-1 Non-nucleoside Reverse Transcriptase Inhibitors with Improved Potency against Resistance-Associated Variants” (J Med Chem, 2017).
